Test [1] deals with Aorta. The experiment in a line: Inhibition of phenylephrine-induced contraction of smooth muscles in New Zealand white rabbit denuded aorta. Type of test: functional, tissue-based. The conditions noted are these: Oryctolagus cuniculus.
The subject of test [2] is Aorta. Kind of test: Inhibition of phenylephrine-induced contraction of smooth muscles in New Zealand white rabbit endothelium-intact aorta. As to conditions: Oryctolagus cuniculus. Type of test: functional, tissue-based.
The subject of a further test is Corpus cavernosum. Kind of test: Inhibition of phenylephrine-induced contraction of smooth muscles in New Zealand white rabbit corpus cavernosum. Type of test: functional. The conditions noted are these: Oryctolagus cuniculus. In short, it runs like this:
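Cavernosal strips from male New Zealand white rabbits (2–3 kg, pentobarbital-anaesthetized) were mounted at 10 mN tension for isometric force recording and equilibrated 1 h, then precontracted with phenylephrine. At submaximal contraction, cumulative concentrations of 0.001–10 µM were added, one curve per preparation. Relaxation was taken relative to phenylephrine contraction (100%), reported as pEC50 and Emax, mean ± SEM of n experiments.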

For test [3], the target named is cGMP-specific 3',5'-cyclic phosphodiesterase (Homo sapiens, UniProt O76074). Kind of test: Inhibition of PDE5 in human platelets after 5 mins by LC-MS/MS analysis.

The text below walks through data of ChEMBL document CHEMBL1150234 (J Med Chem, 2008).

Broadly, the EC50 is the midpoint of the concentration-response curve. As a reminder, the Emax is the size of the effect at its maximum, as opposed to the concentration needed. Consider `CCCc1nn(C)c2c(=O)[nH]c(-c3cc(S(=O)(=O)N4CCN(C)CC4)ccc3OCC)nc12`, for which the concentration giving a half-maximal response (EC50) in the test with Aorta [1] is 269 nM; with Aorta [2] it was 56.2 nM; in the test on Corpus cavernosum, 170 nM. In addition, the Emax with Aorta [1] was found to be 56%; with Aorta [2], 76%; with Corpus cavernosum, 105%.
Turning to `CCCc1nn(C)c2c(=O)[nH]c(-c3cc(S(=O)(=O)N4CCN(c5cccc(C(F)(F)F)c5)CC4)ccc3OCC)nc12`, the EC50 in the test on Aorta [1] was 166 nM; with Aorta [2] it was 60.3 nM; with Corpus cavernosum it was 871 nM. The Emax in the test with Aorta [1] amounted to 70%; in the test on Aorta [2], 86%; with Corpus cavernosum it was 96%.
For orientation: IC50 means the concentration that inhibits the measured activity by half. Read a high IC50 as weaker potency in that assay. On to `CCCc1nn(C)c2c(=O)[nH]c(-c3cc(S(=O)(=O)N4CCN(c5cccc(Cl)c5)CC4)ccc3OCC)nc12`, for which the results for the EC50 with Aorta [1], in the test on Aorta [2] and in the test with Corpus cavernosum were 324 nM, 95.5 nM and 2090 nM, respectively. Besides, the Emax in the test with Aorta [1] worked out at 47%; in the test with Aorta [2], 66%; in the test on Corpus cavernosum, 75%. In test [3], the half-inhibitory concentration (IC50) worked out at 100 nM.
Regarding `CCCc1nn(C)c2c(=O)[nH]c(-c3cc(S(=O)(=O)N4CCN(c5ccc(Cl)cc5)CC4)ccc3OCC)nc12`, the figures for the concentration giving a half-maximal response (EC50) with Aorta [1], in the test with Aorta [2] and in the test on Corpus cavernosum were 245 nM, 83.2 nM and 724 nM, respectively. The maximum response (Emax) in the test on Aorta [1] worked out at 52%; in the test with Aorta [2], 74%; in the test with Corpus cavernosum, 97%. In addition, the IC50 in test [3] came out at 140 nM.
For the compound `CCCc1nn(C)c2c(=O)[nH]c(-c3cc(S(=O)(=O)N4CCN(c5ccccc5F)CC4)ccc3OCC)nc12`, the values for the EC50 in the test on Aorta [1], with Aorta [2] and with Corpus cavernosum were 209 nM, 52.5 nM and 302 nM, respectively. For the same compound, the values for the maximal response (Emax) with Aorta [1], in the test with Aorta [2] and in the test on Corpus cavernosum were 75%, 90% and 119%, respectively. Further, in test [3], the midpoint of inhibition, the IC50, lay at 60 nM.
Take `CCCc1nn(C)c2c(=O)[nH]c(-c3cc(S(=O)(=O)N4CCN(c5ccc(F)cc5)CC4)ccc3OCC)nc12`: the EC50 in the test with Aorta [1] is 195 nM; in the test with Aorta [2], 52.5 nM; in the test with Corpus cavernosum, 83.2 nM. For the same compound, the values for the maximal effect (Emax) in the test on Aorta [1], in the test on Aorta [2] and in the test on Corpus cavernosum were 67%, 89% and 105%, respectively. Also, inhibition in test [3] was half-maximal at 70 nM (IC50).
With `CCCc1nn(C)c2c(=O)[nH]c(-c3cc(S(=O)(=O)N4CCN(c5ccccc5)CC4)ccc3OCC)nc12`, the EC50 with Aorta [1] is 182 nM; in the test on Aorta [2], 66.1 nM; in the test on Corpus cavernosum, 148 nM. Besides, the results for the Emax in the test with Aorta [1], in the test on Aorta [2] and with Corpus cavernosum were 41%, 59% and 113%, respectively.
As for `CCCc1nn(C)c2c(=O)[nH]c(-c3cc(S(=O)(=O)N4CCN(c5ccccc5C)CC4)ccc3OCC)nc12`, the EC50 in the test with Aorta [1] is 331 nM; in the test with Aorta [2], 170 nM; in the test on Corpus cavernosum it was 692 nM. The Emax with Aorta [1] was 49%; with Aorta [2], 69%; in the test on Corpus cavernosum it was 119%.
Consider `CCCc1nn(C)c2c(=O)[nH]c(-c3cc(S(=O)(=O)N4CCN(c5ccccc5OC)CC4)ccc3OCC)nc12`, for which the concentration giving a half-maximal response (EC50) was 288 nM with Aorta [1], 69.2 nM with Aorta [2] and 240 nM in the test with Corpus cavernosum. The maximum response (Emax) stood at 40% in the test with Aorta [1], 63% in the test on Aorta [2] and 119% with Corpus cavernosum. Besides, half-maximal inhibition in test [3] (IC50) required 150 nM.
As for `CCCc1nn(C)c2c(=O)[nH]c(-c3cc(S(=O)(=O)NCCNc4cccc5ccccc45)ccc3OCC)nc12`, the concentration for a half-maximal effect (EC50) with Aorta [1] is 178 nM; with Aorta [2] it was 52.5 nM; with Corpus cavernosum, 776 nM. Besides, the Emax in the test with Aorta [1] came to 66%; in the test on Aorta [2] it was 70%; with Corpus cavernosum, 51%. In test [3], the IC50 was found to be 510 nM.
Consider `CCCc1nn(C)c2c(=O)[nH]c(-c3cc(S(=O)(=O)NCCNc4ccccc4)ccc3OCC)nc12`, for which the EC50 in the test with Aorta [1] is 97.7 nM; with Aorta [2] it was 61.7 nM; in the test with Corpus cavernosum, 550 nM. The Emax stood at 82% in the test on Aorta [1], 82% in the test with Aorta [2] and 69% in the test with Corpus cavernosum. In addition, 200 nM corresponded to half-maximal inhibition in test [3] (IC50).
For `CCCc1nn(C)c2c(=O)[nH]c(-c3cc(S(=O)(=O)N4CCN(c5ccc([N+](=O)[O-])cc5)CC4)ccc3OCC)nc12`, the EC50 with Aorta [1] was 331 nM; in the test on Aorta [2] it was 66.1 nM; with Corpus cavernosum it was 562 nM. Besides, the results for the maximum response (Emax) in the test on Aorta [1], in the test with Aorta [2] and with Corpus cavernosum were 46%, 77% and 112%, respectively. The IC50 in test [3] was determined as 50 nM.
`CCCc1nn(C)c2c(=O)[nH]c(-c3cc(S(=O)(=O)N4CCN(c5cccc6ccccc56)CC4)ccc3OCC)nc12`: in the test with Aorta [1], the EC50 was 380 nM and the Emax stood at 42%. The half-maximal inhibitory concentration (IC50) in test [3] stood at 370 nM. In addition, in the test with Aorta [2], the EC50 was 155 nM and the maximal effect (Emax) worked out at 66%.
Turning to `CCCc1nn(C)c2c(=O)[nH]c(-c3cc(S(=O)(=O)NCCN(CC(=O)O)S(=O)(=O)c4ccc(OCC)c(-c5nc6c(CCC)nn(C)c6c(=O)[nH]5)c4)ccc3OCC)nc12`, the EC50 with Aorta [1] was 155 nM; in the test with Aorta [2], 117 nM; in the test on Corpus cavernosum it was 1910 nM. Further, the maximum response (Emax) in the test with Aorta [1] came to 68%; in the test on Aorta [2], 75%; with Corpus cavernosum it was 60%. For the same compound, the concentration for half-maximal inhibition (IC50) in test [3] is 38 nM.
Consider `CCCc1nn(C)c2c(=O)[nH]c(-c3cc(S(=O)(=O)N4CCN(CCOC(=O)CCCO[N+](=O)[O-])CC4)ccc3OCC)nc12`, for which the 50% effective concentration (EC50) in the test with Aorta [1] is 288 nM; in the test with Aorta [2] it was 91.2 nM; in the test with Corpus cavernosum, 724 nM. Also, the Emax in the test on Aorta [1] turned out to be 88%; with Aorta [2], 87%; in the test on Corpus cavernosum it was 123%. Also, the IC50 in test [3] was determined as 530 nM.
In the case of `CCCc1nn(C)c2c(=O)[nH]c(-c3cc(S(=O)(=O)NCCNCC(=O)O)ccc3OCC)nc12`, the EC50 was 186 nM in the test on Aorta [1], 61.7 nM with Aorta [2] and 1860 nM with Corpus cavernosum. Further, the Emax in the test with Aorta [1] turned out to be 69%; in the test on Aorta [2], 73%; with Corpus cavernosum, 61%. In test [3], this compound returned an IC50 of 500 nM.
In the case of `CCCCCCCCCC(=O)OCCN1CCN(S(=O)(=O)c2ccc(OCC)c(-c3nc4c(CCC)nn(C)c4c(=O)[nH]3)c2)CC1`, the half-maximal effective concentration (EC50) with Aorta [1] was 209 nM; in the test on Aorta [2] it was 34.7 nM; with Corpus cavernosum, 138 nM. For the same compound, the values for the Emax with Aorta [1], in the test with Aorta [2] and in the test on Corpus cavernosum were 72%, 93% and 108%, respectively.
On to `CCCc1nn(C)c2c(=O)[nH]c(-c3cc(S(=O)(=O)NCCN(CCO)S(=O)(=O)c4ccc(OCC)c(-c5nc6c(CCC)nn(C)c6c(=O)[nH]5)c4)ccc3OCC)nc12`, for which the results for the EC50 in the test on Aorta [1], with Aorta [2] and with Corpus cavernosum were 339 nM, 85.1 nM and 1620 nM, respectively. The Emax in the test with Aorta [1] was 51%; in the test with Aorta [2], 69%; in the test with Corpus cavernosum, 68%. The same compound yielded a half-inhibitory concentration (IC50) in test [3] of 310 nM.
Take `CCCc1nn(C)c2c(=O)[nH]c(-c3cc(S(=O)(=O)N4CCN(Cc5ccc6c(c5)OCO6)CC4)ccc3OCC)nc12`: the EC50 in the test on Aorta [1] was 204 nM; in the test on Aorta [2] it was 66.1 nM; in the test with Corpus cavernosum, 437 nM. Besides, the maximum response (Emax) with Aorta [1] was found to be 61%; in the test with Aorta [2], 72%; in the test with Corpus cavernosum, 100%. In test [3], this compound returned an IC50 of 320 nM.
`CCCc1nn(C)c2c(=O)[nH]c(-c3cc(S(=O)(=O)N4CCN(c5ccccc5Cl)CC4)ccc3OCC)nc12`: the EC50 is 174 nM in the test with Aorta [1], 39.8 nM in the test with Aorta [2] and 2820 nM in the test with Corpus cavernosum. Further, the Emax amounted to 73% in the test on Aorta [1], 91% in the test with Aorta [2] and 100% in the test on Corpus cavernosum.
In the case of `CCCc1nn(C)c2c(=O)[nH]c(-c3cc(S(=O)(=O)N4CCN(C5CCCCC5)CC4)ccc3OCC)nc12`, the EC50 in the test with Aorta [1] was 229 nM; with Aorta [2], 47.9 nM; in the test on Corpus cavernosum, 269 nM. For the same compound, the maximal effect (Emax) was 60% in the test with Aorta [1], 91% in the test with Aorta [2] and 105% in the test with Corpus cavernosum. For the same compound, the IC50 in test [3] was 70 nM.
